Reference: ChEMBL document CHEMBL1144067, “Cancer chemopreventive agents (antitumor-promoters) from Ajuga decumbens” (J Nat Prod, 1999)

Experiments:
Mus musculus [1] = test: Inhibition of DMBA-induced/TPA-promoted carcinogenesis in mouse assessed as number of mouse bearing papillomas at 85 nmol administered twice weekly after 1 week of initiation for 17 weeks; assay type: functional; set-up: scale not given: the % may be the effect or the level left
In short: (§1)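 Female SPF ICR mice, 6 weeks old, 15 per group, backs shaved; single topical DMBA initiation (100 μg, 390 nmol) in 0.1 mL acetone. From 1 week after, promotion with TPA 1.7 nmol twice weekly, plus 85 nmol test agent. Papilloma incidence and number per mouse monitored weekly for 20 weeks.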

Mus musculus [2] = test: Inhibition of DMBA-induced/TPA-promoted carcinogenesis in mouse assessed as number of mouse bearing papillomas at 85 nmol administered twice weekly after 1 week of initiation for 8 weeks; assay type: functional; set-up: scale not given: the % may be the effect or the level left; in short: as §1
Raji [3] = test: Inhibition of 12-O-tetradecanoylphorbol-13-acetate induced EBV-early antigen activation in human Raji cells at 500 molar ratio relative to control; assay type: cell-based; conditions: human gammaherpesvirus 4
In short: (§2)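 Raji cells in RPMI-1640 treated 48 h at 37 °C with n-butyric acid (4 mmol), TPA (32 pmol = 20 ng/mL) and test agent at 10, 100, 500 or 1000 mol ratio/TPA (0.32–32 nmol). EA-positive cells in smears detected by indirect immunofluorescence; induction expressed relative to TPA positive control (100%), n = 3, ±S.D.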

[4] = Cytotoxicity against human Raji cells assessed as cell viability at 500 molar ratio after 48 hrs; assay type: cell-based; conditions: read-out: Activity
In short: (§3)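 Raji cells (EBV genome-carrying, Burkitt's lymphoma-derived) grown in RPMI-1640 and incubated 48 h at 37 °C with 4 mmol n-butyric acid, 32 pmol TPA (20 ng/mL) and test agent at 10–1000 mol ratio/TPA (0.32–32 nmol). Viability given as percentage of Raji cells; n = 3, ±S.D.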

Mus musculus [5] = test: Inhibition of DMBA-induced/TPA-promoted carcinogenesis in mouse assessed as number of mouse bearing papillomas at 85 nmol administered twice weekly after 1 week of initiation for 10 weeks; assay type: functional; set-up: scale not given: the % may be the effect or the level left; in short: as §1
Mus musculus [6] = test: Toxicity in 4NQO-induced/glycerol-promoted carcinogenesis mouse model assessed change in body weight at 1.27 mg/week administered twice weekly after 5 weeks of initiation for 22 weeks; assay type: organism-based; conditions: in vivo
In short: (§4)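 Female ICR mice in the 4NQO (0.3 mg s.c.)-initiated, 8% glycerol drinking-water-promoted lung model, 15 per group, test agent at 0.0025% or 0.005%. Body weight recorded at end of the 22-week promotion period.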

Mus musculus [7] = test: Inhibition of 4NQO-induced/glycerol-promoted carcinogenesis in mouse assessed number of pulmonary tumors per mouse at 2.54 mg/week administered twice weekly after 5 weeks of initiation for 22 weeks; assay type: functional
In short: (§5)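 Female SPF ICR mice (6 weeks old), 15 per group. Initiation by single s.c. injection of 0.3 mg 4NQO in olive oil–cholesterol (20:1); promotion with 8% glycerol in drinking water ad libitum, test agent given at 0.0025% or 0.005%. Killed by cervical dislocation after 22-week promotion; pulmonary tumors counted per lobe under dissecting microscope. Student's t-test vs 4NQO + glycerol group.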

Mus musculus [8] = test: Inhibition of 4NQO-induced/glycerol-promoted carcinogenesis in mouse assessed number of mouse with pulmonary tumors at 1.27 mg/week administered twice weekly after 5 weeks of initiation for 22 weeks; assay type: functional; set-up: scale not given: the % may be the effect or the level left; in short: as §5
Mus musculus [9] = test: Inhibition of DMBA-induced/TPA-promoted carcinogenesis in mouse assessed as number of skin papillomas per mouse at 85 nmol administered twice weekly after 1 week of initiation for 10 weeks; assay type: functional; in short: as §1
Mus musculus [10] = test: Inhibition of DMBA-induced/TPA-promoted carcinogenesis in mouse assessed as number of skin papillomas per mouse at 85 nmol administered twice weekly after 1 week of initiation for 20 weeks; assay type: functional; in short: as §1
Raji [11] = test: Inhibition of 12-O-tetradecanoylphorbol-13-acetate induced EBV-early antigen activation in human Raji cells at 1000 molar ratio relative to control; assay type: cell-based; conditions: human gammaherpesvirus 4; in short: as §2
Raji [12] = test: Inhibition of 12-O-tetradecanoylphorbol-13-acetate induced EBV-early antigen activation in human Raji cells at 100 molar ratio relative to control; assay type: cell-based; conditions: human gammaherpesvirus 4; in short: as §2
[13] = Cytotoxicity against human Raji cells assessed as cell viability at 10 molar ratio after 48 hrs; assay type: cell-based; conditions: read-out: Activity; in short: as §3
Mus musculus [14] = test: Inhibition of 4NQO-induced/glycerol-promoted carcinogenesis in mouse assessed number of pulmonary tumors per mouse at 1.27 mg/week administered twice weekly after 5 weeks of initiation for 22 weeks; assay type: functional; in short: as §5
Mus musculus [15] = test: Toxicity in 4NQO-induced/glycerol-promoted carcinogenesis mouse model assessed change in body weight at 2.54 mg/week administered twice weekly after 5 weeks of initiation for 22 weeks; assay type: organism-based; conditions: in vivo; in short: as §4
[16] = Cytotoxicity against human Raji cells assessed as cell viability at 100 molar ratio after 48 hrs; assay type: cell-based; conditions: read-out: Activity; in short: as §3
Mus musculus [17] = test: Inhibition of 4NQO-induced/glycerol-promoted carcinogenesis in mouse assessed number of mouse with pulmonary tumors at 2.54 mg/week administered twice weekly after 5 weeks of initiation for 22 weeks; assay type: functional; set-up: scale not given: the % may be the effect or the level left; in short: as §5
Raji [18] = test: Inhibition of 12-O-tetradecanoylphorbol-13-acetate induced EBV-early antigen activation in human Raji cells at 10 molar ratio relative to control; assay type: cell-based; conditions: human gammaherpesvirus 4; in short: as §2

CC(=O)O[C@@]1(C)C[C@@H](O)[C@]2(O)C=CO[C@@H](O[C@@H]3O[C@H](CO)[C@@H](O)[C@H](O)[C@H]3O)[C@@H]21
Activity (Mus musculus [1]): 80%
Activity (Mus musculus [2]): 10%
EBV-EA induction remaining (% of TPA control) (Raji [3]): 19.9%
viability at 48 h, 500 molar ratio [4]: > 80%
Activity (Mus musculus [5]): 20%
Activity (Mus musculus [6]): Non-toxic
Activity (Mus musculus [7]): 0.9
Activity (Mus musculus [8]): 53.3%
Activity (Mus musculus [9]): 2
Activity (Mus musculus [10]): 6
EBV-EA induction remaining (% of TPA control) (Raji [11]): 0%
EBV-EA induction remaining (% of TPA control) (Raji [12]): 62.6%
viability at 48 h, 10 molar ratio [13]: > 80%
Activity (Mus musculus [14]): 1.1
Activity (Mus musculus [15]): Non-toxic
viability at 48 h, 100 molar ratio [16]: > 80%
Activity (Mus musculus [17]): 46.6%
EBV-EA activation relative to TPA control (Raji [18]): 89.5%
